From ChEMBL document CHEMBL4689842, “EUbOPEN Chemogenomics Library wave 1” (2021)

System: HEK-293T
Experiment: Multiplex assay against HEK293T;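 for Population Tubulin-Different-Phenotype (%): share of the cells with healthy nuclei that show this phenotype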
Type: toxicity, cell-based
Conditions: human
Procedure, shortened: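 Values for tubulin, mitochondrial-mass and membrane-permeability phenotypes are per cents of cells with healthy nuclei. These cells were identified by CellPathfinder machine-learning gating of live cells that had been stained at seeding with Hoechst33342, BioTracker Green Microtubule Cytoskeleton Dye, MitoTracker Red and Annexin V Alexa Fluor 680 and imaged on a CQ1 microscope at 37°C and 5% CO2 after compound addition. The gating first set Hoechst high-intensity objects apart from normal cells, then split normal cells into healthy, pyknosed or fragmented nuclei, and pyknosed cells into mitotic or apoptotic.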

[1] = 12 h, 1 µM, compound concentration 1 uM, replicate 1
[2] = 12 h, 1 µM, compound concentration 1 uM, replicate 2
[3] = 12 h, 10 µM, compound concentration 10 uM, replicate 1
[4] = 12 h, 10 µM, compound concentration 10 uM, replicate 2
[5] = 24 h, 1 µM, compound concentration 1 uM, replicate 1
[6] = 24 h, 1 µM, compound concentration 1 uM, replicate 2
[7] = 24 h, 10 µM, compound concentration 10 uM, replicate 1
[8] = 24 h, 10 µM, compound concentration 10 uM, replicate 2
[9] = 48 h, 1 µM, compound concentration 1 uM, replicate 1
[10] = 48 h, 1 µM, compound concentration 1 uM, replicate 2
[11] = 48 h, 10 µM, compound concentration 10 uM, replicate 1
[12] = 48 h, 10 µM, compound concentration 10 uM, replicate 2

## COC(=O)C1=C(C)NC(C)=C(C(=O)OCCCN2CCC(c3ccccc3)(c3ccccc3)CC2)[C@H]1c1cccc([N+](=O)[O-])c1 [NIGULDIPINE]
[1]
  Population Apoptotic (%): 86%
  Population Fragmented Nuclei (%): 7%
  Population Healthy Nuclei (%): 34%
  Population Hoechst High Intensity Objects (%): 9%
  Population Membrane Permeable-Phenotype (%): 2%
  Population Mitochondria Different-Phenotype (%): 98%
  Population Mitotic Cells (%): 13%
  Population Normal (%): 90%
  Population Pyknosed Nuclei (%): 58%
  Population Tubulin-Different-Phenotype (%): 97%
  Total Cell Count: 272
[2]
  Population Apoptotic (%): 91%
  Population Fragmented Nuclei (%): 5%
  Population Healthy Nuclei (%): 32%
  Population Hoechst High Intensity Objects (%): 5%
  Population Membrane Permeable-Phenotype (%): 1%
  Population Mitochondria Different-Phenotype (%): 100%
  Population Mitotic Cells (%): 8%
  Population Normal (%): 94%
  Population Pyknosed Nuclei (%): 62%
  Population Tubulin-Different-Phenotype (%): 98%
  Total Cell Count: 177
[3]
  Population Apoptotic (%): 81%
  Population Fragmented Nuclei (%): 18%
  Population Healthy Nuclei (%): 2%
  Population Hoechst High Intensity Objects (%): 15%
  Population Membrane Permeable-Phenotype (%): 0%
  Population Mitochondria Different-Phenotype (%): 66%
  Population Mitotic Cells (%): 18%
  Population Normal (%): 84%
  Population Pyknosed Nuclei (%): 79%
  Population Tubulin-Different-Phenotype (%): 66%
  Total Cell Count: 266
[4]
  Population Apoptotic (%): 63%
  Population Fragmented Nuclei (%): 6%
  Population Healthy Nuclei (%): 1%
  Population Hoechst High Intensity Objects (%): 7%
  Population Membrane Permeable-Phenotype (%): 66%
  Population Mitochondria Different-Phenotype (%): 0%
  Population Mitotic Cells (%): 36%
  Population Normal (%): 92%
  Population Pyknosed Nuclei (%): 91%
  Population Tubulin-Different-Phenotype (%): 33%
  Total Cell Count: 202
[5]
  Population Apoptotic (%): 86%
  Population Fragmented Nuclei (%): 7%
  Population Healthy Nuclei (%): 41%
  Population Hoechst High Intensity Objects (%): 11%
  Population Membrane Permeable-Phenotype (%): 0%
  Population Mitochondria Different-Phenotype (%): 99%
  Population Mitotic Cells (%): 13%
  Population Normal (%): 88%
  Population Pyknosed Nuclei (%): 50%
  Population Tubulin-Different-Phenotype (%): 97%
  Total Cell Count: 293
[6]
  Population Apoptotic (%): 95%
  Population Fragmented Nuclei (%): 6%
  Population Healthy Nuclei (%): 44%
  Population Hoechst High Intensity Objects (%): 3%
  Population Membrane Permeable-Phenotype (%): 1%
  Population Mitochondria Different-Phenotype (%): 100%
  Population Mitotic Cells (%): 4%
  Population Normal (%): 96%
  Population Pyknosed Nuclei (%): 49%
  Population Tubulin-Different-Phenotype (%): 98%
  Total Cell Count: 181
[7]
  Population Apoptotic (%): 88%
  Population Fragmented Nuclei (%): 20%
  Population Healthy Nuclei (%): 3%
  Population Hoechst High Intensity Objects (%): 12%
  Population Membrane Permeable-Phenotype (%): 11%
  Population Mitochondria Different-Phenotype (%): 66%
  Population Mitotic Cells (%): 11%
  Population Normal (%): 87%
  Population Pyknosed Nuclei (%): 75%
  Population Tubulin-Different-Phenotype (%): 77%
  Total Cell Count: 263
[8]
  Population Apoptotic (%): 79%
  Population Fragmented Nuclei (%): 4%
  Population Healthy Nuclei (%): 1%
  Population Hoechst High Intensity Objects (%): 6%
  Population Membrane Permeable-Phenotype (%): 50%
  Population Mitochondria Different-Phenotype (%): 0%
  Population Mitotic Cells (%): 20%
  Population Normal (%): 93%
  Population Pyknosed Nuclei (%): 94%
  Population Tubulin-Different-Phenotype (%): 0%
  Total Cell Count: 202
[9]
  Population Apoptotic (%): 85%
  Population Fragmented Nuclei (%): 9%
  Population Healthy Nuclei (%): 56%
  Population Hoechst High Intensity Objects (%): 9%
  Population Membrane Permeable-Phenotype (%): 0%
  Population Mitochondria Different-Phenotype (%): 99%
  Population Mitotic Cells (%): 14%
  Population Normal (%): 91%
  Population Pyknosed Nuclei (%): 34%
  Population Tubulin-Different-Phenotype (%): 96%
  Total Cell Count: 300
[10]
  Population Apoptotic (%): 97%
  Population Fragmented Nuclei (%): 6%
  Population Healthy Nuclei (%): 55%
  Population Hoechst High Intensity Objects (%): 8%
  Population Mitochondria Different-Phenotype (%): 98%
  Population Mitotic Cells (%): 2%
  Population Pyknosed Nuclei (%): 37%
  Population Tubulin-Different-Phenotype (%): 99%
  Total Cell Count: 203
[11]
  Population Fragmented Nuclei (%): 24%
  Population Healthy Nuclei (%): 3%
  Population Hoechst High Intensity Objects (%): 14%
  Population Membrane Permeable-Phenotype (%): 22%
  Population Mitochondria Different-Phenotype (%): 66%
  Population Normal (%): 85%
  Population Pyknosed Nuclei (%): 72%
  Population Tubulin-Different-Phenotype (%): 55%
  Total Cell Count: 283
[12]
  Population Apoptotic (%): 93%
  Population Fragmented Nuclei (%): 11%
  Population Healthy Nuclei (%): 6%
  Population Hoechst High Intensity Objects (%): 5%
  Population Membrane Permeable-Phenotype (%): 41%
  Population Mitochondria Different-Phenotype (%): 75%
  Population Mitotic Cells (%): 6%
  Population Normal (%): 94%
  Population Pyknosed Nuclei (%): 82%
  Population Tubulin-Different-Phenotype (%): 66%
  Total Cell Count: 201
